Test results taken from ChEMBL document CHEMBL1817581, “Synthesis, antibacterial evaluation and QSAR studies of 7-[4-(5-aryl-1,3,4-oxadiazole-2-yl)piperazinyl] quinolone derivatives” (2011).

Tests used:
Staphylococcus aureus = test: Antibacterial activity against Staphylococcus aureus subsp. aureus MTCC 1430 after 24 hrs by NCCLS M7-A6 serial dilution method; assay type: functional
Summary of the method: (§1)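 Two-fold tube dilution in culture medium; compounds dissolved in DMSO and diluted to final concentrations starting from 10 μg/ml until MIC reached. Incubated 24 h at 30 °C. MIC taken as the lowest concentration completely inhibiting growth, reported as pMIC (negative log of molar MIC). Medium plus DMSO was the negative control, ciprofloxacin the positive control. Run in triplicate.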

Escherichia coli = test: Antibacterial activity against Escherichia coli MTCC 739 after 24 hrs by NCCLS M7-A6 serial dilution method; assay type: functional; summary of the method: as §1
Bacillus subtilis = test: Antibacterial activity against Bacillus subtilis MTCC 2423 after 24 hrs by NCCLS M7-A6 serial dilution method; parameters: unit not given here

Structure (SMILES)	-logMIC (Staphylococcus aureus)	-logMIC (Escherichia coli)	-logMIC (Bacillus subtilis)
CCn1cc(C(=O)O)c(=O)c2cc(F)c(N3CCN(c4nnc(-c5ccccc5)o4)CC3)cc21	2.58	2.65	2.58
O=C(O)c1cn(C2CC2)c2cc(N3CCN(c4nnc(-c5cccc([N+](=O)[O-])c5)o4)CC3)c(F)cc2c1=O	2.24	2.17	2.28
COc1c(N2CCN(c3nnc(-c4ccc([N+](=O)[O-])cc4)o3)C(C)C2)c(F)cc2c(=O)c(C(=O)O)cn(C3CC3)c12 (stereo unspecified)	3.61	3.24	3.11
CCn1cc(C(=O)O)c(=O)c2cc(F)c(N3CCN(c4nnc(-c5ccc([N+](=O)[O-])c([N+](=O)[O-])c5)o4)CC3)cc21	3.24	3.63	3.87
COc1ccc(-c2nnc(N3CCN(c4cc5c(cc4F)c(=O)c(C(=O)O)cn5C4CC4)CC3)o2)cc1	3.12	3.2	3.09
COc1ccc(-c2nnc(N3CCN(c4c(F)cc5c(=O)c(C(=O)O)cn(C6CC6)c5c4OC)CC3C)o2)cc1OC (stereo unspecified)	3.36	3.27	3.27
CCn1cc(C(=O)O)c(=O)c2cc(F)c(N3CCN(c4nnc(-c5ccccc5Cl)o4)CC3)cc21	3.21	3.6	3.21
O=C(O)c1cn(C2CC2)c2cc(N3CCN(c4nnc(-c5ccccc5)o4)CC3)c(F)cc2c1=O	3.26	3.22	3.87
COc1c(N2CCN(c3nnc(-c4cccc([N+](=O)[O-])c4)o3)C(C)C2)c(F)cc2c(=O)c(C(=O)O)cn(C3CC3)c12 (stereo unspecified)	3.25	3.55	3.55
CCn1cc(C(=O)O)c(=O)c2cc(F)c(N3CCN(c4nnc(-c5ccc([N+](=O)[O-])cc5)o4)CC3)cc21	3.63	3.24	3.63
O=C(O)c1cn(C2CC2)c2cc(N3CCN(c4nnc(-c5ccc([N+](=O)[O-])c([N+](=O)[O-])c5)o4)CC3)c(F)cc2c1=O	2.95	3.65	3.25
COc1ccc(-c2nnc(N3CCN(c4c(F)cc5c(=O)c(C(=O)O)cn(C6CC6)c5c4OC)CC3C)o2)cc1 (stereo unspecified)	3.17	3.07	3.09
CCn1cc(C(=O)O)c(=O)c2cc(F)c(N3CCN(c4nnc(-c5ccc(OC)c(OC)c5)o4)CC3)cc21	2.43	2.68	2.43
O=C(O)c1cn(C2CC2)c2cc(N3CCN(c4nnc(-c5ccccc5Cl)o4)CC3)c(F)cc2c1=O	2.43	2.43	2.38
COc1c(N2CCN(c3nnc(-c4ccccc4)o3)C(C)C2)c(F)cc2c(=O)c(C(=O)O)cn(C3CC3)c12 (stereo unspecified)	3.62	2.94	3.54
CCn1cc(C(=O)O)c(=O)c2cc(F)c(N3CCN(c4nnc(-c5cccc([N+](=O)[O-])c5)o4)CC3)cc21	2.84	2.69	2.84
O=C(O)c1cn(C2CC2)c2cc(N3CCN(c4nnc(-c5ccc([N+](=O)[O-])cc5)o4)CC3)c(F)cc2c1=O	2.63	2.32	2.32
COc1c(N2CCN(c3nnc(-c4ccc([N+](=O)[O-])c([N+](=O)[O-])c4)o3)C(C)C2)c(F)cc2c(=O)c(C(=O)O)cn(C3CC3)c12 (stereo unspecified)	2.64	3.66	2.96
CCn1cc(C(=O)O)c(=O)c2cc(F)c(N3CCN(c4nnc(-c5ccc(OC)cc5)o4)CC3)cc21	3.2	3.5	3.2
COc1ccc(-c2nnc(N3CCN(c4cc5c(cc4F)c(=O)c(C(=O)O)cn5C4CC4)CC3)o2)cc1OC	2.91	2.67	2.67
COc1c(N2CCN(c3nnc(-c4ccccc4Cl)o3)C(C)C2)c(F)cc2c(=O)c(C(=O)O)cn(C3CC3)c12 (stereo unspecified)	3.24	3.17	3.24
O=C(O)c1cn(C2CC2)c2cc(N3CCNCC3)c(F)cc2c1=O [CIPROFLOXACIN]	3.16	3.52	3.16
